Hits are enriched below; roughly 2.1% of the tested compounds scored in any of these assays.
RTF Ca sens act: increases calcium sensitivity of human cardiac regulated thin filaments; IANBD-labeled TnC RTF fluorescence at EC20 calcium; 0% EC20 calcium, 100% full calcium; 340,000 tested, 0.24% active; P19429+P45379; activation, % at 7.2 µM; AID 493008;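 active = activation above the mean over all tested compounds plus 3 SD, cut at about 30% in these data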;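 note: rise in fluorescence read as greater calcium sensitivity of cardiac thin filaments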
Cardiac RTF inh: cardiac RTF calcium desensitization. 340,000 tested, 0.12% active. inhibition, % at 7.15 µM. P19429+P45379. IANBD-labeled cardiac RTF, Ca2+ fluorescence;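 active = inhibition above the mean inhibition of all tested compounds plus 3 SD, cut at about 17% in these data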;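 note: assay run at fixed EC70 calcium of 1.6 mM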
Efflux pump mplx: inhibitors of Candida antifungal efflux pumps expressed in yeast; 330,000 tested, 0.44% active; S. cerevisiae Candida pump triplex, Nile Red efflux; AID 485275; inhibition, % at 10 µM;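 active = plate passing quality check with inhibition over a set limit, or well fluorescence over plate mean plus 4 SD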;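 note: Nile Red retained in pooled yeast measured as flow cytometry median fluorescence; 0% = buffer negative control and 100% = Enniatin B positive control; higher means more Nile Red kept so more efflux inhibition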
ARNT-TACC3 inh: ARNT/TACC3 interaction disruption. Q9Y6A5. AlphaScreen His-ARNT PAS-B/GST-TACC3 binding, luminescence; TACC3 fragment carries E629A point mutation. inhibition, % at 9.99 µM. 390,000 tested, 0.66% active. AID 623870;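 active = mean inhibition of replicates at least 50% and at least half of replicates each reaching 50%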;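 note: 0% = complete ARNT plus TACC3 wells and 100% = ARNT alone without TACC3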
UCH37 inh: inhibitors of human deubiquitinating enzyme UCH37; Q9Y5K5; purified proteasome/UCH37, Ub-AMC cleavage fluorescence; inhibition, % (concentration not given with the values); 330,000 tested, 0.33% active;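 active = mean inhibition over replicate wells above about 20%, limit read from the data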;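 note: 0% = compound-free wells with enzyme and 100% = wells lacking proteasome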
Target sequence (Q9Y5K5 whole entry, looked up): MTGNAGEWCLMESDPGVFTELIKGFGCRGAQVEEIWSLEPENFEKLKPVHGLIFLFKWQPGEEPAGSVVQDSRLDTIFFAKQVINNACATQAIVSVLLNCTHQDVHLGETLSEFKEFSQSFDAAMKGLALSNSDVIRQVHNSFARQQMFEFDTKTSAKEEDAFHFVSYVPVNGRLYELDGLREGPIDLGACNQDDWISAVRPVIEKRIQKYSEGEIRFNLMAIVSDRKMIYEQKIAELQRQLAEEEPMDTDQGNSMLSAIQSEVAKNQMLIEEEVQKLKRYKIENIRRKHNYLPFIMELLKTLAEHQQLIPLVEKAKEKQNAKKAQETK
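Material: Human UCH37 enzyme supplied as purified proteasome complex | Schedule: 30 min preincubation with enzyme, 25 min cleavage at room temperature | Detection: AMC fluorescence 355/460 nm | Measure: % inhibition of Ub-AMC cleavage fluorescence | Controls: Wells without proteasome as full block, compound-free enzyme plus substrate as uninhibited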
SUMO Mot1 rescue: SUMOylation pathway inhibition by Mot1-301 growth rescue; S. cerevisiae Mot1-301 growth rescue, ATP luminescence, 38.5C; percent above DMSO median, 100 means doubled; growth rescue, % at 18.8 µM; 320,000 tested, 1% active;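 active = every valid replicate shows activation above 250% relative to neutral control wells; inactive = the rest, any valid replicate at or below 250%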;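 note: OY570 slx delta 5 strain wells were the positive control but not used for scaling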
Active calls of the source: *; i = inactive; x = no result shown; + = active, no number.

SMILES	RTF Ca sens act	Cardiac RTF inh	Efflux pump mplx	ARNT-TACC3 inh	UCH37 inh	SUMO Mot1 rescue
Cc1cnc(NC(=O)COc2cccc3c2OC(C)(C)C3)s1	-4.6	-1.0	0.1	-5.5	0.5	254.9*
COc1cc(N=c2oc3c(C)ncc(CO)c3cc2C(N)=O)cc(OC)c1OC	5.9	-6.9	-0.1	35.2*	7.1	x
Cc1ccc(C)c(N2CCN(C(=S)NC3CCCCC3)CC2)c1	1.6	-6.2	0.0	-4.6	3.3	-10.5
CCOC(=O)/C(=C\C=C1/Sc2ccccc2N1CC)C(C)=O	245.4*	-206.2	0.1	-18.9	14.9	-2.3
Cc1nc(NCCCn2ccnc2)c2ccccc2n1	4.7	-1.6	0.0	-3.2	2.6	26.2
O=C(CCC(=O)Nc1ccc(F)cc1)NN=Cc1ccc(F)cc1	x	x	x	x	4.8	x
CC(C)c1ccc(C=NNc2ccc(C(=O)O)cc2)cc1	x	x	x	x	6.6	x
O=S(=O)(c1ccc(NC(=S)NN=Cc2ccccc2O)cc1)N1CCCCC1	-0.5	1.9	x	45.6*	x	x
O=C1C=CC(=O)c2c(O)c(N3CCN(CCO)CC3)c(Cl)c(O)c21	-5.7	0.8	x	31.1*	x	x
O=C(NCc1cccc(F)c1)[C@@H]1[C@@H](CO)[C@@H]2Cn3c(cccc3=O)[C@H]1N2C(=O)c1cnccn1	x	x	x	+	x	x
CC(C)(C)C(=O)Nc1ccccc1C(=O)NCCCn1ccnc1	-2.9	-5.5	-0.1	61.3*	1.6	-3.1
CCCCCCCC(=O)NN=C(C)c1cccnc1	x	x	x	x	3.5	x
CC(=NN1CCN(c2ccccc2)CC1)c1cccc([N+](=O)[O-])c1	x	x	x	x	1.3	x
CSc1ccc(CN2CCC(Oc3ccc(C(=O)N4CCCC4)cc3)CC2)cc1	-1.2	-6.2	0.1	4.1	3.6	276.9*
CCOC(=O)C1CCN(CC(C)(C)NS(=O)(=O)c2ccc(Cl)cc2)CC1	-2.1	-4.2	0.1	-4.6	6.1	338.4*
Cc1cc(/C=C2\SC(=S)NC2=O)c(C)n1-c1cccc(O)c1	6.8	-22.2	0.8*	1.4	1.6	-3.2
O=C(COC(=O)c1ccc(F)c(S(=O)(=O)N2CCOCC2)c1)NCc1ccccc1	7.3	2.7	-0.5	-2.1	0.4	-0.6
CCn1ncc(C=NNC(=O)COc2cc(C)cc(C)c2)c1C	x	x	x	x	-0.4	x
O=C(NCCCn1ccnc1)/C(=C/c1ccc(F)cc1)NC(=O)c1ccccc1	-2.6	7.2	-0.3	62.2*	-1.1	9.4
Cc1ccccc1NC(=S)N/N=C/c1ccc(O)cc1O	-4.4	4.3	-0.1	57.5*	x	-7.8
Cc1ccc(-c2c[n+](CC(=O)Nc3ccc(C)cc3C)c3n2CCC3)cc1	7.6	-9.1	-0.1	-1.6	2.3	52.0
COc1cc(C(=O)Oc2c(CN3CCOCC3)cc(Cl)c3cccnc23)cc(OC)c1OC	0.2	-3.3	-0.1	70.3*	4.5	6.3
COc1ccc(C=Nn2c(N)nc(-c3ccccc3)c2-c2ccccc2)cc1	x	x	x	x	3.0	x
CCN1/C(=C/C(=O)c2ccco2)Sc2ccccc21	-6.8	-15.6	-0.1	-7.0	-3.2	2.5
CCCCN(CCCC)CCNC(=O)c1ccc2nc(-c3ccccc3NC(C)=O)c(=O)[nH]c2c1	-1.4	-1.7	-0.1	-3.7	-0.3	561.1*
SMILES	RTF Ca sens act	Cardiac RTF inh	Efflux pump mplx	ARNT-TACC3 inh	UCH37 inh	SUMO Mot1 rescue
COc1ccc([N+](=O)[O-])cc1N1C(=O)c2cccnc2C1=O	-3.2	-0.8	0.1	49.7*	3.3	12.8
O=C(NCc1ccccc1)C1CC(=O)N(C2CCCCC2)C1 (stereo not drawn)	-2.2	-5.2	0.0	1.0	1.5	317.7*
O=[N+]([O-])c1ccc(NN=CCCc2ccccc2)nc1	-0.9	1.1	x	-6.0	4.2	x
c1cncc(-c2cn(C[C@H]3CC[C@@H]([C@@H]4CC[C@H](Cn5cc(-c6cccnc6)nn5)O4)O3)nn2)c1	3.1	-3.7	-0.1	-0.5	24.8*	4.7
Cc1csc(SCc2nnc(-c3ccccc3Br)o2)n1	-1.5	-1.1	0.1	29.6	1.8	3.6
Cc1cc(C=NO)c(C)n1-c1cccc(Cl)c1	x	x	x	x	3.4	x
COc1ccc2cc(C(=O)NN=Cc3sc4ccccc4c3O)ccc2c1	x	x	x	x	1.8	x
O=C1c2cc(O)cc(O)c2C(=O)c2c1cc(O)c([C@@H](CO)CCO)c2O	0.2	4.0	-0.1	46.1*	9.8	40.0
Cc1cc[n+](CC(=O)c2ccc3c(c2)OCCO3)cc1	-3.8	4.8	-0.1	-1.5	24.1*	2.9
CCCCn1c(=O)[nH]c2nc3cc(NC(C)=O)ccc3nc2c1=O	5.8	-8.6	0.0	10.2	-20.5	-3.3
CC(CCc1ccccc1)NC(=O)CCc1cn(C)c2ccccc12 (stereo not drawn)	-0.8	-1.6	-0.1	-9.3	-1.4	87.4
COc1ccccc1NC(=O)CCCN1C(=O)C(c2ccccc2)Oc2cccnc21 (stereo not drawn)	0.1	-6.5	0.0	3.3	5.8	-17.5
C/C(=N\NC(=O)C1COc2ccccc2O1)c1ccccn1 (stereo not drawn)	-1.2	9.9	0.1	64.1*	x	23.3
CC1CCCCC1=NNc1ccc([N+](=O)[O-])cc1[N+](=O)[O-] (stereo not drawn)	x	x	x	x	-0.1	x
O=C(NN=C1CCSC1)c1cc(Cl)ccc1O	x	x	x	x	-95.6	x
C[C@@]12C(=O)Nc3ccc(F)cc3C(=O)N1[C@H]1c3cc(Br)ccc3OC[C@@H]1[C@@H]2c1ccccc1	-0.9	-3.6	0.1	2.2	-31.9	348.6*
NC(=O)c1cc2ccccc2oc1=NNC(=O)c1cccc(F)c1	x	x	x	x	9.4	x
Cc1cc(-c2cccs2)c2c(N)c(C(=O)c3ccc4c(c3)OCO4)sc2n1	9.6	-20.0	0.4	-5.0	-17.4	129.4
CCOC(=O)C1(CCOC)CCN(Cc2ccc3nonc3c2)CC1	4.2	-6.1	0.1	-4.0	-0.8	327.1*
CC12CC(O)C3c4ccc(O)cc4CCC3C1CCC2=NO (stereo not drawn)	x	x	x	x	0.4	x
COC(=O)NN=Cc1cn(CC(C)COc2ccccc2)c2ccccc12 (stereo not drawn)	x	x	x	x	-1.8	x
CN(C)c1ccc(C=C2SC(=S)NC2=O)cc1	28.3	-47.7	x	-6.7	8.7	x
COc1ccc(CN2CCN(c3ncnc4scc(-c5ccc(F)cc5)c34)CC2)cc1	4.3	-9.6	0.2	48.0*	2.0	16.3
O=C(NNC(=O)C1COc2ccccc2O1)c1ccccc1 (stereo not drawn)	-1.9	-8.8	-0.1	-6.6	4.3	2.0
COC(=O)N/N=C1\CCCc2ccccc21	1.1	4.2	-0.1	-10.2	x	7.7
C[C@@H]1CN([C@@H](C)CO)C(=O)Cc2cc(NC(=O)Nc3cccc4ccccc34)ccc2O[C@@H]1CN(C)Cc1ccc(C(=O)O)cc1	x	x	x	+	x	x
CC1CCC2C(=O)N(c3ccc(C(=O)Oc4cccc5cccnc45)cc3)C(=O)C2C1 (stereo not drawn)	2.2	-44.1	0.1	48.7*	2.8	-29.4
CC1(C)CC(=O)C2=C(C1)OC(N=CN1CCOCC1)=C(C#N)C2c1ccccc1 (stereo not drawn)	x	x	x	x	-0.5	x
Cc1ccc(CC(=O)NN=Cc2ccc3c(c2)OCO3)cc1	x	x	x	x	-0.7	x
Cc1cc(O)c2c(c1)C(=O)c1cc(O)cc(O)c1C2=O	1.6	13.3	0.0	0.6	3.4	2.9
